Data reported in ChEMBL document CHEMBL1137302 (J Med Chem, 2006).
Calls of active or inactive are those of the source. No cut-off for these calls is given here.

Legend:
D(4) dopamine receptor [1] = target: T1, D(4) dopamine receptor (Rattus norvegicus, UniProt P30729); assay: Agonist activity at rat D4 receptor in HEK293 cells coexpressing G-alpha-qo5 by FLIPR; assay type: functional, cell-based
T1 sequence (P30729 whole entry): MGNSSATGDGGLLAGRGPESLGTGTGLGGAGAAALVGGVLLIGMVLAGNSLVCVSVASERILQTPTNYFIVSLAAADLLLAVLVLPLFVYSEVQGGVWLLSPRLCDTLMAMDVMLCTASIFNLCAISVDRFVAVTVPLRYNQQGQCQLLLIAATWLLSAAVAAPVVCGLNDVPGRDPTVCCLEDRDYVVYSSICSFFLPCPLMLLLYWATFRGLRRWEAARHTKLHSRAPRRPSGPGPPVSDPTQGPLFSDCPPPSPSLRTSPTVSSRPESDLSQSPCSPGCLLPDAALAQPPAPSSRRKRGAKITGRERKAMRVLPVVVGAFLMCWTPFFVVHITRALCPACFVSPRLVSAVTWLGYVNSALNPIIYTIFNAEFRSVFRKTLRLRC

Mustela putorius furo [2] = organism: Mustela putorius furo; assay: Induction of emesis in ferret; assay type: functional, organism-based
[3] = target: D(3) dopamine receptor (Homo sapiens) (UniProt P35462); assay: Agonist activity at human D3 receptor in HEK293 cells coexpressing G-alpha-qo5 by FLIPR upto 10 uM; assay type: functional, cell-based
Sequence of D(3) dopamine receptor (Homo sapiens) (P35462 whole entry): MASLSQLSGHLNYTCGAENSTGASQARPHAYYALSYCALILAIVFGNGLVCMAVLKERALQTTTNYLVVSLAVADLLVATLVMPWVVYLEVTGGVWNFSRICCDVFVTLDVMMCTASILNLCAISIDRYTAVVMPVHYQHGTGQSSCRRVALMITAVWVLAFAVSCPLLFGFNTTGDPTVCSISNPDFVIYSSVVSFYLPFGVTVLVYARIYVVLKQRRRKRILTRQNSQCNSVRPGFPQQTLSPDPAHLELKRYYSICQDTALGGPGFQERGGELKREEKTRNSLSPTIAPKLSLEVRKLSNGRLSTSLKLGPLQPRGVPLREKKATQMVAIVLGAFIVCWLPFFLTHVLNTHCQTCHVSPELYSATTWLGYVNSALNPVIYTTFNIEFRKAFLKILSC

D(2) dopamine receptor [4] = target: T2, D(2) dopamine receptor (Homo sapiens, UniProt P14416); assay: Displacement of [125I]7-OH-PIPAT from human D2L receptor expressed in HEK293 cell membrane; assay type: cell membranes
T2 sequence (P14416 whole entry): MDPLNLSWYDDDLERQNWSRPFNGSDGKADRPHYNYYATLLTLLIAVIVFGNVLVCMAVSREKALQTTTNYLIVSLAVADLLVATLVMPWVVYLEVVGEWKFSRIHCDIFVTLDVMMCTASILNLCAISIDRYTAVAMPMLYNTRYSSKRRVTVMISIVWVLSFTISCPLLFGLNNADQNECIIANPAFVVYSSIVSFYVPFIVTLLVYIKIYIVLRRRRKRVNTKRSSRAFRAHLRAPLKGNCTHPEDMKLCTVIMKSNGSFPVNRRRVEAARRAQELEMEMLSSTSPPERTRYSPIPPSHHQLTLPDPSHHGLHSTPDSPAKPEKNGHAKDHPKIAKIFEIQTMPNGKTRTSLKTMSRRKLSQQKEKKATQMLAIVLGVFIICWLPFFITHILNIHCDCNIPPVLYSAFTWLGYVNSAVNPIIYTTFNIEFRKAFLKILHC

Mustela putorius furo [5] = organism: Mustela putorius furo; assay: Induction of nausea in ferret; assay type: functional, organism-based
D(4) dopamine receptor [6] = target: T3, D(4) dopamine receptor (Homo sapiens, UniProt P21917); assay: Displacement of [3H]A369508 from human D4 receptor expressed in HEK293 cell membrane; assay type: cell membranes
T3 sequence (P21917 whole entry): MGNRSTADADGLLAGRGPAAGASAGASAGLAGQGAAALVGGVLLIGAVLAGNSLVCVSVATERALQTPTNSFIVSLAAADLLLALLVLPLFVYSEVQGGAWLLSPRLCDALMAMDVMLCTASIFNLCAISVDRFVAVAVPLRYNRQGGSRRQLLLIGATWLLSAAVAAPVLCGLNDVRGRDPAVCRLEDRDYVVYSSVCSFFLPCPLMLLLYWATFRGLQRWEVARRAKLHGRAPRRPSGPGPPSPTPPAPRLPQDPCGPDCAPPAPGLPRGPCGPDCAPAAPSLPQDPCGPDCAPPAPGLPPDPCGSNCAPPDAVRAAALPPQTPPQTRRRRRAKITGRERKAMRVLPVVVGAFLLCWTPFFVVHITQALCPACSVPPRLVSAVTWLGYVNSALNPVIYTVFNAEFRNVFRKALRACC

[7] = target: T4, D(4) dopamine receptor (Rattus norvegicus) (UniProt P30729); assay: Agonist activity at rat D4 receptor in HEK293 cells co-expressing Galphaqo5 by FLIPR relative to dopamine; assay type: functional, cell-based
T4 sequence (whole entry): T1 sequence (P30729 whole entry)

[8] = target: D(2) dopamine receptor (Rattus norvegicus) (UniProt P61169); assay: Agonist activity at rat D2 receptor in HEK293 cells coexpressing G-alpha-qo5 by FLIPR relative to dopamine upto 10 uM; assay type: functional, cell-based
Sequence of D(2) dopamine receptor (Rattus norvegicus) (P61169 whole entry): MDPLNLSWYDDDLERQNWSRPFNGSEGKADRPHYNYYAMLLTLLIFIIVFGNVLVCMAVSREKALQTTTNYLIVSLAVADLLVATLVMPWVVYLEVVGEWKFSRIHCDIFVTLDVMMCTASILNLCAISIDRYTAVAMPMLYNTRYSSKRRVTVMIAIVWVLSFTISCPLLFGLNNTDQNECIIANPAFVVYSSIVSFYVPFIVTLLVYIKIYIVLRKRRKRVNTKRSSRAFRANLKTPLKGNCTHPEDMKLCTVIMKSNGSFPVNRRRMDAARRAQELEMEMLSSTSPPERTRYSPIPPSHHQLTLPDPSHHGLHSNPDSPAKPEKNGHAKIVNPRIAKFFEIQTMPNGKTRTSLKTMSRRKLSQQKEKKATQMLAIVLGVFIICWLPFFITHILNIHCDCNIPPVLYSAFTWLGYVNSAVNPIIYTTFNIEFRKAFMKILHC
Summary of the method: (§1)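 Ca2+ flux by FLIPR in HEK cells cotransfected with the D2 receptor (human, ferret or rat) plus chimeric G protein Gqo5.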

D(4) dopamine receptor [9] = target: T3, D(4) dopamine receptor; assay: (§2) Agonist activity at human D4.4 receptor in HEK293 cells coexpressing G-alpha-qo5 by FLIPR; assay type: functional, cell-based
D(2) dopamine receptor [10] = target: T2, D(2) dopamine receptor; assay: Binding affinity to human D2S receptor
[11] = Agonist activity at ferret D4 receptor in HEK293 cells coexpressing G-alpha-qo5 by FLIPR; assay type: functional, cell-based, Mustela putorius furo; details: Mustela putorius
Summary of the method: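 HEK cells cotransfected with ferret D4 receptor and chimeric G protein Gqo5, with receptor activation read as a calcium flux signal on FLIPR. EC50 is the concentration giving half-maximal activation.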

D(2) dopamine receptor [12] = target: T2, D(2) dopamine receptor; assay: Agonist activity at human D2 receptor in HEK293 cells coexpressing G-alpha-qo5 by FLIPR relative to dopamine upto 10 uM; assay type: functional, cell-based; summary of the method: as §1
[13] = Agonist activity at ferret D4 receptor in HEK293 cells coexpressing G-alpha-qo5 by FLIPR relative to dopamine; assay type: functional, Mustela putorius furo
[14] = target: T5, D(4) dopamine receptor (Homo sapiens) (UniProt P21917); assay: Activity at human D4.4 receptor in HEK293 cells co-expressing Galphaqo5 by FLIPR; assay type: functional, cell-based; details: filed as partial agonist
T5 sequence (whole entry): T3 sequence (P21917 whole entry)

Rattus norvegicus [15] = assay: Proerectile activity in rat measured as incidence of penile erection at 0.1 umol/kg, sc; assay type: functional
Summary of the method: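 Conscious male rats were given a single subcutaneous injection and observed for penile erections over the following 60 min. The read-out was the incidence of erections, expressed as % of animals ± SEM (n = 12–32 animals per group), with significance tested against controls. The value is the maximal incidence at the maximally effective dose.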

[16] = tested on: D(2) dopamine receptor (Mustela putorius furo); assay: Agonist activity at ferret D2 receptor in HEK293 cells coexpressing Galphaqo5 by FLIPR relative to dopamine upto 10 uM
[17] = target: T5, D(4) dopamine receptor (Homo sapiens); assay: Agonist activity at human D4.4 receptor in HEK293 cells coexpressing G-alpha-qo5 by FLIPR with relative to dopamine upto 10 uM; assay type: functional, cell-based
Rattus norvegicus [18] = assay: Blockade of ABT-670-induced erctogenic activity in rat at 3 umol/kg, ip; assay type: functional, organism-based
Rattus norvegicus [19] = assay: Proerectile activity in rat measured as incidence of penile erection at 0.03 umol/kg, sc; assay type: functional
Summary of the method: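 Conscious male rats dosed subcutaneously. Penile erection incidence scored over 60 min after injection; values are % ± SEM, with significance tested against control.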

[20] = Bioavailability in Sprague-Dawley rat at 1 mg/kg, po; assay type: ADME, organism-based; details: in vivo
Summary of the method: (§3)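 Single 1 mg/kg dose given iv, sc or orally to Sprague-Dawley rats, dogs and monkeys; plasma concentrations followed over time (mean ± SEM, n = 3). Cmax, AUC, half-life, clearance and bioavailability calculated from the curves.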

[21] = Half life in Sprague-Dawley rat at 1 mg/kg, sc; assay type: ADME, organism-based; design: dose 1 mg/kg, route subcutaneous; details: in vivo; summary of the method: as §3
D(2) dopamine receptor [22] = target: T2, D(2) dopamine receptor; assay: Binding affinity at human D2L receptor by displacement of [125I]-7-OH-PIPAT in membranes
[23] = Bioavailability in Sprague-Dawley rat at 1 mg/kg, sc; assay type: ADME, organism-based; details: in vivo; summary of the method: as §3
D(4) dopamine receptor [24] = target: T3, D(4) dopamine receptor; assay: Displacement of [3H]spiperone from human D4 receptor expressed in HEK293 cell membrane; assay type: cell membranes
[25] = target: T5, D(4) dopamine receptor (Homo sapiens); assay: as §2; assay type: functional, cell-based
[26] = target: T5, D(4) dopamine receptor (Homo sapiens); assay: Agonist activity at human D4.4 receptor in HEK293 cells coexpressing G-alpha-qo5 by FLIPR upto 10 uM; assay type: functional, cell-based
D(2) dopamine receptor [27] = target: T2, D(2) dopamine receptor; assay: Agonist activity at human D2 receptor in HEK293 cells coexpressing G-alpha-qo5 by FLIPR; assay type: functional, cell-based

Oc1ccc(N2CCN(Cc3nc4ccccc4[nH]3)CC2)nc1
EC50 (D(4) dopamine receptor [1]): 13.7 nM | Activity (Mustela putorius furo [2]): inactive | Activity [3]: inactive | Ki (D(2) dopamine receptor [4]): > 10000 nM | Activity (Mustela putorius furo [5]): inactive | Ki (D(4) dopamine receptor [6]): 17 nM | Efficacy [7]: 66% | Activity [8]: inactive | EC50 (D(4) dopamine receptor [9]): 2.4 nM | Ki (D(2) dopamine receptor [10]): > 10000 nM | EC50 [11]: 5 nM | Activity (D(2) dopamine receptor [12]): inactive | Efficacy [13]: 48% | Activity [14]: Partial agonist | Activity (Rattus norvegicus [15]): 60% | Activity [16]: inactive

O=C(CN1CCC(c2cccc[n+]2[O-])CC1)Nc1ccccn1
Activity [17]: inactive

CN1CCN(C2=Nc3cc(Cl)ccc3Nc3ccccc32)CC1
Activity (Rattus norvegicus [18]): Active

Cc1cccc(C(=O)NCN2CCC(c3ccccn3)CC2)c1
Activity (Rattus norvegicus [19]): 83% | bioavailability [20]: 2% | Ki (D(2) dopamine receptor [4]): 3500 nM | EC50 (D(4) dopamine receptor [9]): 9 nM | half-life [21]: 36 min | Ki (D(2) dopamine receptor [22]): 3500 nM | bioavailability [23]: 76% | Ki (D(4) dopamine receptor [24]): 32 nM

Cc1cccc(C(=O)NCN2CCC(c3ccccc3)CC2)c1
Ki (D(2) dopamine receptor [4]): 235 nM | Efficacy [25]: 17% | Activity [26]: inactive

COc1ccccc1C1CCN(CNC(=O)c2cccc(C)c2)CC1
Ki (D(2) dopamine receptor [4]): 27 nM | EC50 (D(2) dopamine receptor [27]): > 10000 nM | Ki (D(4) dopamine receptor [6]): 1.3 nM | EC50 (D(4) dopamine receptor [9]): 206 nM | Activity [14]: Partial agonist
